Measured values collected from several papers.
Each line is one published result; the experiments were not run side by side.
Target: Serine/threonine-protein kinase PLK3 (PLK3, Homo sapiens, UniProt Q9H4B4)

COc1cnc(Nc2cccc(S(N)(=O)=O)c2)nc1N1CCN(c2ccccc2)CC1
remaining binding (binding; competition with immobilised ligand; 1 µM): 95%

CN(C)c1nccc(-c2cnn3ncccc23)n1
remaining binding (binding; 1 µM): 83%

Nc1ncc2c(n1)-c1c([nH]c3ccc(C#CC4CC4)cc13)CCCC2
remaining binding (binding; competition with immobilised ligand; 1 µM): 99%

CC(C)(C)c1ccc(-c2nc(CBr)nn2-c2cccc(O)c2)cc1
remaining binding (cell-free assay; competition with immobilised ligand; 10 µM): 98%

CCOCCn1cc(C(=O)Nc2ccc(-n3nc(-c4cccnc4)cc3C(F)(F)F)cn2)ccc1=O
remaining binding (cell-free assay; competition with immobilised ligand; 1 µM): 84%

O=C(Nc1c[nH]nc1C(=O)NC1CCNCC1)c1cc(F)cc(F)c1
remaining binding (binding; competition with immobilised ligand; 1 µM): 86%

CN(CCCC(F)(F)F)c1nccc(-c2cnn3ncccc23)n1
remaining binding (binding; 1 µM): 100%

COc1ccc2cc(OCC3(C(=O)O)CN(C(=O)c4ccc(F)cc4)C3)ccc2c1
remaining binding (cell-free assay; competition with immobilised ligand; 1 µM): 95%

CCN1CCN(Cc2ccc(C(=O)Nc3ccc(C)c(Oc4ccc5c(c4)CC(=O)N5)c3)cc2C(F)(F)F)CC1
remaining binding (binding; competition with immobilised ligand; 1 µM): 100%

N[C@H]1CCN(c2nccc(-c3cnn4ncccc34)n2)C1
remaining binding (binding; 1 µM): 83%

C[C@H](NC(=O)c1cnc2n1[C@](C)(Cc1ccc(C#N)cc1)C(=O)N2c1cc(Cl)c(F)c(Cl)c1)C(=O)NC1(c2ccccn2)CC1
remaining binding (cell-free assay; competition with immobilised ligand; 1 µM): 81%

C[C@@H]1CCN(c2nccc(-c3cnn4ncccc34)n2)C1
remaining binding (binding; 1 µM): 88%

C[C@H](c1ccc(F)cc1)N(Cc1cccc(C(=O)O)c1)C(=O)c1cnc2ccccc2c1
remaining binding (cell-free assay; competition with immobilised ligand; 1 µM): 100%

FC(F)(F)Oc1cccc(-c2cnc3ccc(-c4ccncc4)nn23)c1
remaining binding (cell-free assay; competition with immobilised ligand; 5 µM): 63%

O=C(NCCCN1CCOCC1)c1ccc(Nc2nccc(-c3cc4ccccc4s3)n2)cc1
remaining binding (binding; competition with immobilised ligand; 1 µM): 42%

CS(=O)(=O)c1cc(C2(NC(=O)c3cncc4c3cnn4-c3ccc(F)cc3)CC2)ccn1
remaining binding (cell-free assay; competition with immobilised ligand; 1 µM): 68%

O=C(NCCCN1CCOCC1)c1ccc(Nc2ncc(Cl)c(-c3ccc(Cl)s3)n2)cc1
remaining binding (binding; competition with immobilised ligand; 1 µM): 7.8%

CN(C)c1ncnc(-c2ccc3nc(Nc4cc(CN5CCN(C(=O)CC(F)(F)F)CC5)ccn4)[nH]c3c2)c1Cl
remaining binding (cell-free assay; competition with immobilised ligand; 1 µM): 100%

CN(c1nccc(-c2cnn3ncccc23)n1)C1CC1
remaining binding (binding; 1 µM): 86%

C[C@@H]1CN(c2ccc3ncc(-c4ccc5[nH]nc(C6CC6)c5c4)n3n2)C[C@H](C)O1
remaining binding (binding; competition with immobilised ligand; 50 nM): 78%

CNC(=O)[C@@H]1CC[C@@H](n2c(-c3ccc4cnccc4c3)nc3ccc(C(=O)NCc4cccc(C(N)=O)c4)cc32)C1
remaining binding (binding; competition with immobilised ligand; 1 µM): 100%

C[C@H](c1ccnc(Nc2nc3ccc(-c4cc(N(C)C)ncn4)cc3[nH]2)c1)N1CCN(C(=O)CC(F)(F)F)CC1
remaining binding (cell-free assay; competition with immobilised ligand; 0.1 µM): 100%

CN(C)c1ncc(F)c(-c2cnn3ncccc23)n1
remaining binding (binding; 1 µM): 79%

O=C(c1ccc(Nc2ncc(Cl)c(-c3cc4ccccc4s3)n2)cc1)N1CCC(N2CCCC2)CC1
remaining binding (binding; competition with immobilised ligand; 1 µM): 58%
